Reference: ChEMBL document CHEMBL4665798, “Novel Human Urate Transporter 1 Inhibitors as Hypouricemic Drug Candidates with Favorable Druggability” (J Med Chem, 2020)

How the values were obtained:
[1] = test system: Mus musculus; experiment: Hypouricemic activity in Kunming mouse model of xanthine/potassium oxonate-induced acute hyperuricemia assessed as decrease in serum uric acid level at 2 mg/kg administered 3 hrs prior to xanthine/potassium oxonate and measured after 6 hrs relative to control; assay type: functional; set-up: scale not given: the % may be the effect or the level left; settings: time 9 hrs
Procedure, shortened: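 Male Kunming mice, hyperuricemia induced by intragastric xanthine plus subcutaneous potassium oxonate (0.2 mL each). […] Groups: normal vehicle, untreated model, active control, test. Serum uric acid measured. Decrease ratio = (model SUA − compound SUA)/(model SUA − vehicle SUA).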

[2] = test system: Mus musculus; experiment: Potency index, ratio of lesinurad to test compound for hypouricemic activity in Kunming mouse model of xanthine/potassium oxonate-induced acute hyperuricemia assessed as decrease in serum uric acid level at 2 mg/kg administered 3 hrs prior to xanthine/potassium oxonate and measured after 6 hrs; assay type: functional

SMILES: CC(Sc1nc2ncccc2n1-c1ccc(C#N)c2ccccc12)C(=O)O (configuration not stated)
- Activity [1]: 95.01%
- Ratio [2]: 2.8
